Test results from ChEMBL document CHEMBL4396885, “Thioether-based 2-aminobenzamide derivatives: Novel HDAC inhibitors with potent in vitro and in vivo antitumor activity” (Eur J Med Chem, 2019).
pIC50: −log10 of the molar value.

Assays:
A549 [1] = assay: Induction of apoptosis in human A549 cells assessed as viable cells at 1 uM after 48 hrs by Annexin V-FITC/propidium iodide staining based flow cytometry (reference value: 98%); format: functional; details: A549, 48 h, read-out: Activity
Method in brief: (§1)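 A549 seeded 4×10⁶ cells/well, dosed after 12 h with compound at various concentrations, harvested after 48 h. Resuspended in annexin-binding buffer, stained with Annexin V-FITC and propidium iodide for 15 min in the dark, analysed by flow cytometry; means of three separate experiments.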

A549 [2] = assay: Antiproliferative activity against human A549 cells assessed as growth inhibition at 2 uM after 72 hrs by CCK-8 assay relative to control; format: functional; details: A549, 72 h, read-out: GI
A549 [3] = assay: Antiproliferative activity against human A549 cells assessed as growth inhibition at 8 uM after 72 hrs by CCK-8 assay relative to control; format: functional; details: A549, 72 h, read-out: GI
A-375 [4] = assay: Antiproliferative activity against human A375 cells assessed as growth inhibition at 2 uM after 72 hrs by CCK-8 assay relative to control; format: functional; details: A-375, 72 h, read-out: GI
A-375 [5] = assay: Antiproliferative activity against human A375 cells assessed as growth inhibition at 8 uM after 72 hrs by CCK-8 assay relative to control; format: functional; details: A-375, 72 h, read-out: GI
SMMC-7721 [6] = assay: Antiproliferative activity against human SMMC7721 cells assessed as growth inhibition at 2 uM after 72 hrs by CCK-8 assay relative to control; format: functional; details: SMMC-7721, 72 h, read-out: GI
SMMC-7721 [7] = assay: Antiproliferative activity against human SMMC7721 cells assessed as growth inhibition at 8 uM after 72 hrs by CCK-8 assay relative to control; format: functional; details: SMMC-7721, 72 h, read-out: GI
HCT-116 [8] = assay: Antiproliferative activity against human HCT116 cells assessed as growth inhibition at 2 uM after 72 hrs by CCK-8 assay relative to control; format: functional; details: HCT-116, 72 h, read-out: GI
HCT-116 [9] = assay: Antiproliferative activity against human HCT116 cells assessed as growth inhibition at 8 uM after 72 hrs by CCK-8 assay relative to control; format: functional; details: HCT-116, 72 h, read-out: GI
HeLa [10] = assay: Antiproliferative activity against human HeLa cells assessed as growth inhibition at 2 uM after 72 hrs by CCK-8 assay relative to control; format: functional; details: read-out: GI
HeLa [11] = assay: Antiproliferative activity against human HeLa cells assessed as growth inhibition at 8 uM after 72 hrs by CCK-8 assay relative to control; format: functional; details: read-out: GI
A549 [12] = assay: Antiproliferative activity against human A549 cells assessed as decrease in cell viability after 72 hrs by CCK-8 assay; format: functional, cell-based; details: A549, 72 h
Method in brief: (§2)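 Cells grown to 70–85% confluence (A375, A549, HCT116 in RPMI1640; HeLa, SMMC7721 in DMEM; 10% FBS, 37 °C, 5% CO2), seeded 4000/well, dosed after 12 h across a concentration range, incubated 72 h, then CCK-8 for 1 h; absorbance at 450 nm. IC50 as mean ± SD of three separate experiments.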

A-375 [13] = assay: Antiproliferative activity against human A375 cells assessed as decrease in cell viability after 72 hrs by CCK-8 assay; format: functional, cell-based; details: A-375, 72 h; method in brief: as §2
SMMC-7721 [14] = assay: Antiproliferative activity against human SMMC7721 cells assessed as decrease in cell viability after 72 hrs by CCK-8 assay; format: functional, cell-based; details: SMMC-7721, 72 h; method in brief: as §2
HCT-116 [15] = assay: Antiproliferative activity against human HCT116 cells assessed as decrease in cell viability after 72 hrs by CCK-8 assay; format: functional, cell-based; details: HCT-116, 72 h; method in brief: as §2
HeLa [16] = assay: Antiproliferative activity against human HeLa cells assessed as decrease in cell viability after 72 hrs by CCK-8 assay; format: functional, cell-based; method in brief: as §2
A549 [17] = assay: Cell cycle arrest in human A549 cells assessed as accumulation of cells at G0/G1 phase at 0.5 uM after 48 hrs by propidium iodide staining-based flow cytometry (reference value: 73.35%); format: functional
A549 [18] = assay: Induction of apoptosis in human A549 cells assessed as viable cells at 0.5 uM after 48 hrs by Annexin V-FITC/propidium iodide staining based flow cytometry (reference value: 98%); format: functional; details: A549, 48 h, read-out: Activity; method in brief: as §1
A549 [19] = assay: Induction of apoptosis in human A549 cells assessed as early apoptotic cells at 0.5 uM after 48 hrs by Annexin V-FITC/propidium iodide staining based flow cytometry (reference value: 1.19%); format: functional; method in brief: as §1
A549 [20] = assay: Induction of apoptosis in human A549 cells assessed as late apoptotic cells at 0.5 uM after 48 hrs by Annexin V-FITC/propidium iodide staining based flow cytometry (reference value: 0.637%); format: functional; method in brief: as §1
A549 [21] = assay: Induction of apoptosis in human A549 cells assessed as necrotic cells at 0.5 uM after 48 hrs by Annexin V-FITC/propidium iodide staining based flow cytometry (reference value: 0.135%); format: functional; method in brief: as §1
A549 [22] = assay: Induction of apoptosis in human A549 cells assessed as early apoptotic cells at 1 uM after 48 hrs by Annexin V-FITC/propidium iodide staining based flow cytometry (reference value: 1.19%); format: functional; method in brief: as §1
A549 [23] = assay: Induction of apoptosis in human A549 cells assessed as late apoptotic cells at 1 uM after 48 hrs by Annexin V-FITC/propidium iodide staining based flow cytometry (reference value: 0.637%); format: functional; method in brief: as §1
A549 [24] = assay: Induction of apoptosis in human A549 cells assessed as necrotic cells at 1 uM after 48 hrs by Annexin V-FITC/propidium iodide staining based flow cytometry (reference value: 0.135%); format: functional; method in brief: as §1
A549 [25] = assay: Induction of apoptosis in human A549 cells assessed as viable cells at 2 uM after 48 hrs by Annexin V-FITC/propidium iodide staining based flow cytometry (reference value: 98%); format: functional; details: A549, 48 h, read-out: Activity; method in brief: as §1
A549 [26] = assay: Induction of apoptosis in human A549 cells assessed as early apoptotic cells at 2 uM after 48 hrs by Annexin V-FITC/propidium iodide staining based flow cytometry (reference value: 1.19%); format: functional; method in brief: as §1
A549 [27] = assay: Induction of apoptosis in human A549 cells assessed as late apoptotic cells at 2 uM after 48 hrs by Annexin V-FITC/propidium iodide staining based flow cytometry (reference value: 0.637%); format: functional; method in brief: as §1
A549 [28] = assay: Induction of apoptosis in human A549 cells assessed as necrotic cells at 2 uM after 48 hrs by Annexin V-FITC/propidium iodide staining based flow cytometry (reference value: 0.135%); format: functional; method in brief: as §1
A549 [29] = assay: Cell cycle arrest in human A549 cells assessed as accumulation of cells at S phase at 0.5 uM after 48 hrs by propidium iodide staining-based flow cytometry (reference value: 12.83%); format: functional
A549 [30] = assay: Cell cycle arrest in human A549 cells assessed as accumulation of cells at G2/M phase at 0.5 uM after 48 hrs by propidium iodide staining-based flow cytometry (reference value: 13.62%); format: functional
A549 [31] = assay: Cell cycle arrest in human A549 cells assessed as accumulation of cells at G0/G1 phase at 1 uM after 48 hrs by propidium iodide staining-based flow cytometry (reference value: 73.35%); format: functional
A549 [32] = assay: Cell cycle arrest in human A549 cells assessed as accumulation of cells at S phase at 1 uM after 48 hrs by propidium iodide staining-based flow cytometry (reference value: 12.83%); format: functional
A549 [33] = assay: Cell cycle arrest in human A549 cells assessed as accumulation of cells at G2/M phase at 1 uM after 48 hrs by propidium iodide staining-based flow cytometry (reference value: 13.62%); format: functional
A549 [34] = assay: Cell cycle arrest in human A549 cells assessed as accumulation of cells at G0/G1 phase at 2 uM after 48 hrs by propidium iodide staining-based flow cytometry (reference value: 73.35%); format: functional
A549 [35] = assay: Cell cycle arrest in human A549 cells assessed as accumulation of cells at S phase at 2 uM after 48 hrs by propidium iodide staining-based flow cytometry (reference value: 12.83%); format: functional
A549 [36] = assay: Cell cycle arrest in human A549 cells assessed as accumulation of cells at G2/M phase at 2 uM after 48 hrs by propidium iodide staining-based flow cytometry (reference value: 13.62%); format: functional
A549 [37] = assay: Antitumor activity against human A549 cells xenografted in Balb/c nude mouse assessed as tumor growth inhibition at 25 mg/kg, ip administered twice per day for 21 days relative to control; format: functional; details: 504 h, read-out: TGI
Method in brief: (§3)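 Female BALB/c nude mice, 5–6 weeks, implanted s.c. in right axilla with 3×10⁶ A549 cells; randomized at ~95 mm³ tumor volume, 4 per group. Dosed ip 25 mg/kg twice daily for 21 days; vehicle controls got DMA & 5% Solutol HS-15 (5:95). Tumor size (V=length×width²/2) and body weight measured every 3 days; TGI from volume change relative to control.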

[38] = Toxicity against nude Balb/c mouse xenografted with human A549 cells assessed as no change in body weight at 25 mg/kg, ip administered twice per day for 21 days and measured every 3 days during compound dosing; format: organism-based; details: in vivo; method in brief: as §3
[39] = Half life in ICR mouse at 4 mg/kg, iv after 0.08 to 24 hrs by LC-MS/MS analysis; format: ADME, organism-based; details: in vivo
Method in brief: (§4)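 Male ICR mice (29.7~37.4 g), single iv dose 4 mg/kg in DMSO:40% SBE-β-CD 20:80 (v/v). Retro-orbital blood at 0.08–24 h into EDTA-K2 tubes; plasma protein-precipitated with acetonitrile containing internal standards, analysed by LC-MS/MS; n=3 per time point; noncompartmental analysis.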

[40] = Clearance in ICR mouse at 4 mg/kg, iv after 0.08 to 24 hrs by LC-MS/MS analysis; format: ADME, organism-based; details: in vivo; method in brief: as §4
[41] = Volume of distribution at steady state n ICR mouse at 4 mg/kg, iv after 0.08 to 24 hrs by LC-MS/MS analysis; format: ADME, organism-based; details: in vivo, read-out: Vdss; method in brief: as §4

Row | Structure (SMILES) | viability at 1 µM (A549 [1]) [%] | inhibition of growth at 2 µM (A549 [2]) [%] | inhibition of growth at 8 µM (A549 [3]) [%] | inhibition of growth at 2 µM (A-375 [4]) [%] | inhibition of growth at 8 µM (A-375 [5]) [%] | inhibition of growth at 2 µM (SMMC-7721 [6]) [%] | inhibition of growth at 8 µM (SMMC-7721 [7]) [%] | inhibition of growth at 2 µM (HCT-116 [8]) [%] | inhibition of growth at 8 µM (HCT-116 [9]) [%] | inhibition of growth at 2 µM (HeLa [10]) [%] | inhibition of growth at 8 µM (HeLa [11]) [%] | pIC50 (A549 [12]) | pIC50 (A-375 [13]) | pIC50 (SMMC-7721 [14]) | pIC50 (HCT-116 [15]) | pIC50 (HeLa [16]) | Activity (A549 [17]) [%] | viability at 0.5 µM (A549 [18]) [%] | Activity (A549 [19]) [%] | Activity (A549 [20]) [%] | further results
1 | CC(=O)Nc1ccc(C(=O)Nc2ccccc2N)cc1 [TACEDINALINE] | 89.7 | 23.5 | 29.1 | 12.8 | 46.4 | 23.5 | 29.1 | 13 | 44 | 23.5 | 29.1 | 4.78 | 5.02 | 4.85 | 5.19 | 4.87 | 76.99 | 92.4 | 1.17 | 1.86 | Activity (A549 [21]): 4.6%; Activity (A549 [22]): 3.92%; Activity (A549 [23]): 5.87%; Activity (A549 [24]): 0.521%; viability at 2 µM (A549 [25]): 83.3%; Activity (A549 [26]): 3.68%; Activity (A549 [27]): 9.92%; Activity (A549 [28]): 3.15%; Activity (A549 [29]): 7.64%; Activity (A549 [30]): 15.37%; Activity (A549 [31]): 75.86%; Activity (A549 [32]): 6.73%; Activity (A549 [33]): 17.41%; Activity (A549 [34]): 77.38%; Activity (A549 [35]): 7.37%; Activity (A549 [36]): 15.25%; inhibition in vivo at 25 mg/kg (A549 [37]): 46.8%; Activity [38]: Non-Toxic
2 | Nc1ccccc1NC(=O)c1ccc(COc2ccc(F)cc2)cc1 |  |  |  |  |  |  |  |  |  |  |  |  |  |  |  |  |  |  |  |  | half-life [39]: 33.6 min; clearance [40]: 118 mL/min/kg; Vd [41]: 2.33 L/kg
3 | Nc1ccc(F)cc1NC(=O)c1ccc(CNC(=O)/C=C/c2cccnc2)cc1 | 89 | 21.9 | 85.6 | 56.5 | 71.7 | 56.5 | 71.7 | 61.1 | 87.4 | 20.6 | 34.2 | 5.17 | 5.32 | 5.06 | 5.80 | 5.47 | 75.24 | 96.5 | 2.17 | 0.898 | Activity (A549 [21]): 0.455%; Activity (A549 [22]): 1.01%; Activity (A549 [23]): 5.25%; Activity (A549 [24]): 4.71%; viability at 2 µM (A549 [25]): 91%; Activity (A549 [26]): 3.97%; Activity (A549 [27]): 4.14%; Activity (A549 [28]): 0.881%; Activity (A549 [29]): 6.97%; Activity (A549 [30]): 17.79%; Activity (A549 [31]): 74.07%; Activity (A549 [32]): 7.26%; Activity (A549 [33]): 18.67%; Activity (A549 [34]): 75.53%; Activity (A549 [35]): 9.43%; Activity (A549 [36]): 15.04%
